# Measured values taken from ChEMBL document CHEMBL5137129, “Anti-HIV Macrocyclic Daphnane Orthoesters with an Unusual Macrocyclic Ring from Edgeworthia chrysantha” (J Nat Prod, 2022).
# Columns and labels:
# MT4 = test: Cytotoxicity against human MT4 cells assessed as inhibition of cell growth by measuring ATP by CellTiter-Glo luminescent cell viability assay; format: toxicity, cell-based
# Outline: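 MT4 cells were cultured in parallel with the anti-HIV-1 cultures (NL4-3, MOI 0.001, 4 days, medium with compound refreshed at 48 h). Viability was read as ATP of metabolically active cells by CellTiter-Glo luminescence. Dose-response curves came from three independent experiments.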
# [1] = tested on: Human immunodeficiency virus 1; test: Anti-HIV activity against Human immunodeficiency virus 1 […] infected in human MT4 cells assessed as inhibition of viral infection measured after 4 days by serial dilution based p24 ELISA analysis; format: functional, organism-based; details: Human immunodeficiency virus 1, MT4, 96 h
# Outline: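 HIV-1 NL4-3 at MOI 0.001 infected MT4 cells with compounds present at various concentrations (4-fold serial dilutions across the inhibitory phase). Fresh compound-containing medium was added 48 h post-infection. Replication was read by p24 ELISA at 4 days post-infection. Dose-response curves came from three independent experiments.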
SMILES,IC50 (MT4) [nM],EC50 [1] [nM]
C=C(C)[C@]12C[C@@H](COC(=O)c3ccccc3)[C@@]34OC5(O[C@@H]1[C@@H]3[C@@H]1O[C@]1(CO)[C@@H](O)[C@@]1(O)[C@H]4[C@H]([C@H](C)[C@@H]1OC(=O)c1ccccc1)[C@H](C)CCCCCC[C@H]5O)O2,> 32,–
C=C(C)[C@@]12OC34CCC/C=C\CCCC[C@H](CCC)[C@@H]5[C@@H]6[C@]7(O[C@]5(C)OC7=O)[C@H](O)[C@@]5(CO)O[C@H]5[C@@H]([C@H]1O3)[C@]6(O4)[C@H](COC(=O)c1ccccc1)[C@H]2OC(C)=O,> 32,> 32
C=C(C)[C@@]12OC34CCC/C=C\CCCC[C@H](CCC)[C@@H]5[C@@H]6[C@]7(O[C@]5(C)OC7=O)[C@H](O)[C@@]5(CO)O[C@H]5[C@@H]([C@H]1O3)[C@]6(O4)[C@H](C)[C@H]2OC(C)=O,> 32,> 32
C=C(C)[C@@]12OC34CCC/C=C\CCCC[C@H](CCC)[C@@H]5[C@@H]6[C@]7(O[C@]5(C)OC7=O)[C@H](O)[C@@]5(CO)O[C@H]5[C@@H]([C@H]1O3)[C@]6(O4)[C@H](COC(=O)C(C)C)[C@H]2OC(C)=O,> 32,29.3
C=C(C)[C@@]12OC34CCC/C=C\CCCC[C@H](CCC)[C@H]5[C@H](C)C(=O)[C@@]6(O)[C@H](O)[C@@]7(CO)O[C@H]7[C@@H]([C@H]1O3)[C@](O4)([C@H](C)[C@H]2OC(C)=O)[C@H]56,> 32,8.4
C=C(C)[C@@]12OC34CCC/C=C\CCCC[C@H](CCC)[C@H]5[C@H](C)C(=O)[C@@]6(O)[C@H](O)[C@@]7(CO)O[C@H]7[C@@H]([C@H]1O3)[C@](O4)([C@H](COC(=O)C(C)C)[C@H]2OC(C)=O)[C@H]56,21.3,2.9
